Laboratory results as given in ChEMBL document CHEMBL3758180, “Synthesis of mixed MOR/KOR efficacy cyclic opioid peptide analogs with antinociceptive activity after systemic administration” (Eur J Med Chem, 2016).
The source made the active and inactive calls. Positions of bridges follow the written chain, without caps; N, C: chain ends. Non-standard residues stand in square brackets, D forms with d. Residues, ends and D or L forms follow the SMILES beside them. d1Nal = N[C@H](Cc1cccc2ccccc12)C(=O)O; d2Nal = N[C@H](Cc1ccc2ccccc2c1)C(=O)O; Dmt = Cc1cc(O)cc(C)c1C[C@H](N)C(=O)O

Tests used:
[1] = target: T1, Kappa-type opioid receptor (Homo sapiens, UniProt P41145); experiment: Agonist activity at human recombinant KOR expressed in CHO cells assessed as calcium mobilization by Fluo-4 AM based fluorescence analysis relative to DynA; format: functional, cell-based
In short: (§1)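 CHO cells stably co-expressing human recombinant KOR and C-terminally modified Gαqi5; calcium mobilization concentration-response curves. pEC50 from curve fitting with Hill coefficient; intrinsic activity α as ligand Emax over Emax of standard agonist dynorphin A. Mean ± SEM of at least 3 separate experiments, each in duplicate.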

Mus musculus [2] = experiment: Antinociceptive activity in BalbC albino mouse assessed as latency of jumping at 10 mg/kg, ip after 15 mins by hot-plate method; format: functional
[3] = target: Kappa-type opioid receptor (Cavia porcellus, UniProt P41144); experiment: Displacement of [3H]nor-BNI from KOR in Dunkin Hartley guinea pig brain homogenates by liquid scintillation counting analysis; format: tissue-based
[4] = target: Delta-type opioid receptor (Rattus norvegicus, UniProt P33533); experiment: Displacement of [3H][Ile5,6]deltorphin-2 from DOR in Wistar rat brain homogenates by liquid scintillation counting analysis; format: tissue-based
In short: (§2)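 Competition binding in brain membranes of adult male Wistar rats, [3H]DAMGO for MOR or [3H][Ile5,6]deltorphin-2 for DOR. IC50 from log dose-displacement curves, converted to Ki by Cheng-Prusoff. Mean ± SEM of three independent experiments in duplicate.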

Mus musculus [5] = experiment: Antinociceptive activity in icv dosed BalbC albino mouse assessed as latency of jumping after 10 mins by hot-plate method; format: functional
In short: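 Injection icv into left lateral ventricle (10 μL/animal) of hand-restrained mice; hot-plate test at 55 ± 0.5°C 10 min post-injection, jumping latency with 240 s cut-off. Response as %MPE = (t1 − t0)/(t2 − t0) × 100; ED50 by nonlinear regression; 7-10 animals per group.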

[6] = target: T2, Delta-type opioid receptor (Homo sapiens, UniProt P41143); experiment: Agonist activity at human recombinant DOR expressed in CHO cells assessed as calcium mobilization up to 1 uM by Fluo-4 AM based fluorescence analysis; format: functional, cell-based
[7] = Retention time of compound by RP-HPLC analysis; format: physicochemical
[8] = Stability of compound in Wistar rat brain homogenate assessed as compound remaining after 90 mins by RP-HPLC analysis; format: ADME; details: read-out: Stability
In short: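 Peptide incubated with Wistar rat brain homogenate at 37°C, sampled at 0, 7.5, 15, 22.5, 30 and 90 min; remaining intact peptide quantified by RP-HPLC peak area %; value is amount left at 90 min.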

Mu-type opioid receptor [9] = target: Mu-type opioid receptor (Rattus norvegicus, UniProt P33535); experiment: Displacement of [3H]DAMGO from MOR in Wistar rat brain homogenates by liquid scintillation counting analysis; format: tissue-based; in short: as §2
Mu-type opioid receptor [10] = target: Mu-type opioid receptor (Homo sapiens, UniProt P35372); experiment: Agonist activity at human recombinant MOR expressed in CHO cells assessed as calcium mobilization by Fluo-4 AM based fluorescence analysis; format: functional, cell-based
[11] = target: T1, Kappa-type opioid receptor; experiment: Agonist activity at human recombinant KOR expressed in CHO cells assessed as calcium mobilization by Fluo-4 AM based fluorescence analysis; format: functional, cell-based; in short: as §1
Mus musculus [12] = experiment: Antinociceptive activity in ip dosed BalbC albino mouse assessed as latency of jumping after 15 mins by hot-plate method; format: functional; details: for ED50: 0.25 h
Mus musculus [13] = experiment: Antinociceptive activity in BalbC albino mouse assessed as latency of jumping at 3 mg/kg, ip after 30 to 60 mins by hot-plate method; format: functional, organism-based
In short: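 Time course after single ip dose of 3 mg/kg; hot-plate (55 ± 0.5°C) jump latency read at 15, 30, 45 and 60 min, 240 s cut-off. Expressed as %MPE from control, test and cut-off latencies; mean ± SEM, 7-10 mice per group, each tested once.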

Mus musculus [14] = experiment: Antinociceptive activity in BalbC albino mouse assessed as latency of jumping at 3 mg/kg, ip after 15 mins by hot-plate method; format: functional, organism-based
[15] = target: T2, Delta-type opioid receptor; experiment: Agonist activity at human recombinant DOR expressed in CHO cells assessed as calcium mobilization by Fluo-4 AM based fluorescence analysis; format: functional, cell-based
[16] = target: T2, Delta-type opioid receptor; experiment: Agonist activity at human recombinant DOR expressed in CHO cells assessed as calcium mobilization by Fluo-4 AM based fluorescence analysis relative to DPDPE; format: functional, cell-based
In short: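 CHO cells stably co-expressing human recombinant DOR and chimeric Gαqi5 (G66D variant); intracellular calcium rise measured across concentration-response curves. Agonist potency as pEC50; efficacy as intrinsic activity α, ratio of ligand Emax to standard agonist (DPDPE) Emax. Mean ± SEM, at least 3 separate experiments in duplicate.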

Sequence of Kappa-type opioid receptor (Cavia porcellus, UniProt P41144) (P41144 whole entry): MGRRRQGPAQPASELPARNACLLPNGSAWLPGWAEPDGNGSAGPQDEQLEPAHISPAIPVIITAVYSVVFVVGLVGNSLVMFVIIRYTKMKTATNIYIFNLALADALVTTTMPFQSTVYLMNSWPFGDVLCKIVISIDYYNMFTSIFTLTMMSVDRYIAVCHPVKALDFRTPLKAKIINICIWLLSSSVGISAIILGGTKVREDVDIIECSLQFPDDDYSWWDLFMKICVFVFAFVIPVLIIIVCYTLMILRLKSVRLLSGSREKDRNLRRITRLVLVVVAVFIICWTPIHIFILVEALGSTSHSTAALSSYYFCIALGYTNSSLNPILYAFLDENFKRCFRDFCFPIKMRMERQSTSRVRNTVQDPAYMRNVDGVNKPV
Sequence of Delta-type opioid receptor (Rattus norvegicus, UniProt P33533) (P33533 whole entry): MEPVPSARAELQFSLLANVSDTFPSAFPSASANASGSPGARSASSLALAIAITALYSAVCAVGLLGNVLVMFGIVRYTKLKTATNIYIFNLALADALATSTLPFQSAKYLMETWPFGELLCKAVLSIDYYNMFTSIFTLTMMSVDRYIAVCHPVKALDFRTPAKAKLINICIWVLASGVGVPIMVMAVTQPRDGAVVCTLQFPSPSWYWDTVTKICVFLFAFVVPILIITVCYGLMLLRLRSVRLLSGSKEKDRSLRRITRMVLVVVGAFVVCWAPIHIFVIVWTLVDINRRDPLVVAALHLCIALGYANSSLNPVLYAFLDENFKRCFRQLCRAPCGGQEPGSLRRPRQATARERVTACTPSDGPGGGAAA
T1 sequence (P41145 whole entry): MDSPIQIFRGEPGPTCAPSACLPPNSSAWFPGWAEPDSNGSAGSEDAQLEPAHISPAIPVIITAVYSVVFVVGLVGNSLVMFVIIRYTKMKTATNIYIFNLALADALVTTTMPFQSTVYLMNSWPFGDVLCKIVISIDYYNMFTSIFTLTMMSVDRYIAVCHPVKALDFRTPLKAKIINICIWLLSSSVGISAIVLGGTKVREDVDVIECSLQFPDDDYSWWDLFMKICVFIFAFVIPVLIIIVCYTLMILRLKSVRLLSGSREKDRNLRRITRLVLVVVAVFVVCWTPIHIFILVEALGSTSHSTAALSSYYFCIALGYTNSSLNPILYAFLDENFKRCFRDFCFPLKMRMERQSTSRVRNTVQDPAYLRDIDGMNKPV
T2 sequence (P41143 whole entry): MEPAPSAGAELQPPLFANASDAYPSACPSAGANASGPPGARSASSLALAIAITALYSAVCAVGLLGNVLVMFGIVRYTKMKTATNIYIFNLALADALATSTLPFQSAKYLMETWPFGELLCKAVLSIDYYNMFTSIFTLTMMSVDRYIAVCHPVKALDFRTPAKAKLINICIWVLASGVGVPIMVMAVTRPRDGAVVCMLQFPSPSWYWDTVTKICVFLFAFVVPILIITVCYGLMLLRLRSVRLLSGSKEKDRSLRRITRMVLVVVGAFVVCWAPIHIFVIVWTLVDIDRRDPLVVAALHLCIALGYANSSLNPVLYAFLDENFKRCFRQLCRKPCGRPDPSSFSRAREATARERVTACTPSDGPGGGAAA
Sequence of Mu-type opioid receptor (Rattus norvegicus, UniProt P33535) (P33535 whole entry): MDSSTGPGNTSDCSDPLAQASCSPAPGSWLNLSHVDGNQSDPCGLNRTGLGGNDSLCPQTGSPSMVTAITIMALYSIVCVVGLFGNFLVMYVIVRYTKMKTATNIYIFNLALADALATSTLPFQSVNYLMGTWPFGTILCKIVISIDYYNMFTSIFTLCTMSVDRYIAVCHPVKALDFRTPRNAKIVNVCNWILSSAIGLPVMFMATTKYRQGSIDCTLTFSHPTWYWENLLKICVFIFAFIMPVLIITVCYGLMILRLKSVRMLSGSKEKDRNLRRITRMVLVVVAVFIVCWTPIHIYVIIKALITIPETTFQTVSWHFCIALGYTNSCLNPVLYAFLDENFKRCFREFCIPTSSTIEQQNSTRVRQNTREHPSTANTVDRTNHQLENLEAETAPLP
Sequence of Mu-type opioid receptor (Homo sapiens, UniProt P35372) (P35372 whole entry): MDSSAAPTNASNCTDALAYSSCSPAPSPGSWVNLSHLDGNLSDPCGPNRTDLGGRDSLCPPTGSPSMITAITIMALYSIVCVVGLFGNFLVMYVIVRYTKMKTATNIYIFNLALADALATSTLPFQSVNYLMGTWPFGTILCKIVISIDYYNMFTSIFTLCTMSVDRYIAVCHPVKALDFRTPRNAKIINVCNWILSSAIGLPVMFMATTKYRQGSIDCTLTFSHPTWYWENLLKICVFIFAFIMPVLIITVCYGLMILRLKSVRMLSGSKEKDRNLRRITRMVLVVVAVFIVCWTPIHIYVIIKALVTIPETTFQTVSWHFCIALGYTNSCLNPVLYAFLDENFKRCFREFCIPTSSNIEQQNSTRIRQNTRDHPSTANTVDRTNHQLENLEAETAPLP

Row | SMILES | Intrinsic activity [1] | Activity (Mus musculus [2]) [%] | Ki [3] [nM] | Ki [4] [nM] | ED50 (Mus musculus [5]) [µg] | pEC50 [6] | Retention_time [7] [min] | remaining at 1.5 h [8] [%] | Ki (Mu-type opioid receptor [9]) [nM] | EC50 (Mu-type opioid receptor [10]) [nM] | EC50 [11] [nM] | Emax [1] [%] | Activity (Mus musculus [12]) | ED50 (Mus musculus [12]) [mg/kg] | Activity (Mus musculus [13]) | Activity (Mus musculus [14]) | EC50 [15] [nM] | Intrinsic activity [16]
1 | Cc1cc(O)cc(C)c1C[C@H](N)C(=O)N[C@@H]1CCCCNC(=O)C[C@@H](C(N)=O)NC(=O)[C@H](Cc2ccccc2)NC(=O)[C@@H](Cc2cccc3ccccc23)NC1=O | 0.43 | 17 | 56.6 | 9170 | 0.714 | inactive | 16.21 | 93.8 | 69.2 | 20 | 1290 | – | – | – | – | – | – | –
2 | Cc1cc(O)cc(C)c1C[C@H](N)C(=O)N[C@@H]1CCCCNC(=O)C[C@@H](C(N)=O)NC(=O)[C@H](Cc2ccccc2)NC(=O)[C@@H](Cc2ccc3ccccc3c2)NC1=O | 0.31 | 24 | 751 | 4250 | 0.533 | inactive | 16.38 | 85.4 | 16.8 | 11.5 | 1700 | – | – | – | – | – | – | –
3 | NC(=O)[C@@H]1CC(=O)NCCCC[C@@H](NC(=O)[C@@H](N)Cc2ccc(O)cc2)C(=O)N[C@@H](Cc2ccccc2)C(=O)N[C@@H](Cc2ccccc2)C(=O)N1 (H-Y[dK]FFD-NH2; lactam 2-5) | 1 | 88 | 1.12 | 171 | 0.05 | – | 20.5 | 96 | 0.35 | 2.04 | 6.61 | 106 | Dose-dependent effect | < 0.01 | inactive | Active | – | –
4 | Cc1cc(O)cc(C)c1C[C@H](N)C(=O)N[C@@H]1CCCCNC(=O)C[C@@H](C(N)=O)NC(=O)[C@@H](Cc2cccc3ccccc23)NC(=O)[C@H](Cc2ccccc2)NC1=O (H-[Dmt][dK]F[d1Nal]D-NH2; lactam 2-5) | 0.74 | 82 | 1.78 | 51.2 | 0.06 | – | 16.02 | 96 | 0.25 | 5.62 | 41.7 | 79 | Dose-dependent effect | 1.16 | inactive | Active | 64.6 | 0.5
5 | Cc1cc(O)cc(C)c1C[C@H](N)C(=O)N[C@@H]1CCCCNC(=O)C[C@@H](C(N)=O)NC(=O)[C@@H](Cc2ccc3ccccc3c2)NC(=O)[C@H](Cc2ccccc2)NC1=O (H-[Dmt][dK]F[d2Nal]D-NH2; lactam 2-5) | 0.44 | 55 | 1.02 | 110 | 0.08 | – | 16.1 | 95.6 | 0.44 | 3.63 | 102 | – | Dose-dependent effect | 3.24 | inactive | Active | 53.7 | 0.31
6 | CC[C@H](C)[C@H](NC(=O)[C@H](CCCNC(=N)N)NC(=O)[C@H](CCCNC(=N)N)NC(=O)[C@H](CC(C)C)NC(=O)[C@H](Cc1ccccc1)NC(=O)CNC(=O)CNC(=O)[C@@H](N)Cc1ccc(O)cc1)C(=O)N[C@@H](CCCNC(=N)N)C(=O)N1CCC[C@H]1C(=O)N[C@@H](CCCCN)C(=O)N[C@@H](CC(C)C)C(=O)N[C@@H](CCCCN)C(=O)O [ANALOG OF DYNORPHIN A] | – | – | – | – | – | – | – | – | – | – | – | – | – | – | – | – | – | 0.99
7 | NC(=O)[C@H](Cc1ccccc1)NC(=O)[C@H](Cc1ccccc1)NC(=O)[C@@H]1CCCN1C(=O)[C@@H](N)Cc1ccc(O)cc1 [ENDOMORPHIN 2] | – | – | – | – | 1.82 | – | 17.25 | 0.61 | – | – | – | – | – | – | – | – | – | –
